Test results as given in the EternaBench riboswitch data.

System: MS2 coat protein
Experiment: apparent Kd, MS2 coat protein; higher = weaker binding; RNA-MaP array; FMN 200 µM where present
How it was run: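 SNAP-549-labelled MS2 coat protein, doubled from 0.7 or 1.5 nM to 3 µM, was titrated over designs transcribed by stalled E. coli RNA polymerase on Illumina sequencing-chip clusters. Titrations were run without and then with constant ligand in 100 mM Tris-HCl pH 7.5, 80 mM KCl, 4 mM MgCl2, BSA, DTT, yeast tRNA and Tween-20. The apparent Kd is the median of filtered per-cluster fits to green signal normalised to red-channel RNA signal and control-cluster median Fmax.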

[1] = designed as: OFF switch for flavin mononucleotide, no ligand
[2] = ligand present: flavin mononucleotide, designed as: OFF switch for flavin mononucleotide
[3] = designed as: ON switch for flavin mononucleotide, no ligand
[4] = ligand present: flavin mononucleotide, designed as: ON switch for flavin mononucleotide

Sequence	apparent Kd [1] [nM]	apparent Kd [2] [nM]	apparent Kd [3] [nM]	apparent Kd [4] [nM]
AGGACGAGGCAGAAGGGACAUGAGGAUCACCCAUGUACCGUGGUUCAGCAGUCAGGAUAUGCCGUACGUAAACAUAUCGUAAGA	10.3	71	–	–
UCGUGUAUAGAGGAUAUAUUAUUUUUUUUAACAAUAGAAGGCUAAACAUGAGGAUCACCCAUGUAUUUUUUUUU	31.4	44	–	–
CGAUGUUAUGCAGGAUAUCUCCCUUGAAUGCGGAGAGAAGGGCAUAGGGAGACAUACGCCUUAUUACAUGAGGAUCACCCAUGU	8.42	7.86	–	–
GGGAGGUCAGGAUAUGCAUGGCGGGACUUGCGUCGUGGCGUGCAGAAGGGACAUGAGGAUCACCCAUGUGGAGA	127	252	–	–
AUUAGCUGAGGAUAUGCAGCUUUGUUCGUCGAGUGAAAAGAACAUGAGGAUCACCCAUGUAGAAGGCAGUUGAC	17.4	18.1	–	–
CCUCGACAUGAGGAUCACCCAUGUCAGGAUAUUGUGUCUCGGGUUUUUUACCGAUAGGCAAGAAGGGAUGUGUG	23.4	31	–	–
CUGAUGUGAGGAUAUCGGGCUACAGGACUGCUGCUAGCAAACGAGAAGGCACAUGAGGAUCACCCAUGUGAGAG	18.1	25.4	–	–
UUUAUACAUGAGGAUCACCCAUGUCAAUGUAGUCGAGGAUAUGGGCAGCCGUGAGGCGUACUAGAAGGCGAAGAGG	–	–	203	64.9
UGGUACAUGGGAGGAUAUGGUGUAGACACAUGAGGAUCACCCAUGUCGAUGGAGACAUCGGAGAUCCAGAAGGCCCAUGUACCU	–	–	503	24
CGGUACUGAGGAUAUACAUGAGGAUCACCCAUGUGUUCUAGCUAGCGUACUGGCUAUUGUAGAAGGCGGUGCUG	17.5	99.8	–	–
CCUAAGGAGGUAGGAUAUUGUGUGGUGGCCGGGCUCCCACGGCGAGCGGCACAAGAAGGAUCCCUACAUGAGGAUCACCCAUGU	–	–	25.5	20.3
GUGUACAGAGGAUAUAUAUGGGCAUGGAAACAUGCAUCUUCACAUGAGGAUCACCCAUGUAGAAGGCUGUACAC	143	84.6	–	–
UUUUUUUACUAGGAUAUCAGAGUCGAAAGACUCUGAGAAGGAGUAACAUGAGGAUCACCCAUGUGUCCUUUUUU	20.1	49.3	–	–
AAGUCGACGGUGAGGAUAUUAGUUGAACGACAGAUUAAGAAGGUACAUGAGGAUCACCCAUGUGGGUAGUGUUG	96	98.6	–	–
UUAAAUCAUGUAGGAUAUGCAUGGCGAAGCUACGCAGAAGGACAUGAGGAUCACCCAUGUUAUAGCUACAGAGUUCUGUGGCAA	102	233	–	–
GGGCGUUGGGAGAAGGUACAUUAAAUUAGUUUAACAUGAGGAUCACCCAUGUAAGGAUAUCCCAUCGUGUAAUAUUAUACAGCC	11	13.8	–	–
UAUGACAUGAGGAUCACCCAUGUCAGCGAGAAAUGAGAGUCACAGGAUAUGUUUUCGGCCGGCAGACAGAAGGGUGACCCUCCG	–	–	7.33	6.74
UGGUACAUGGGAGGAUAUCAUGUAGAUACAUGAGGAUCACCCAUGUCGAUGGAGACAUCGGAGAUUGAGAAGGCCCAUGUACCU	–	–	778	32.9
UUAAAUCAUGUAGGAUAUGCAUGGCGAAGCUACGCAGAAGGACAUGAGGAUCACCCAUGUUCUAGCUACCGAGUACGGUGGCAA	20.6	86.3	–	–
AUCAUACAUGAGGAUCACCCAUGUUCCGGCAGGUCAGGAUAUAAAUCGAAUGAGUUCUAGUUAGAAGGGACAUCUA	–	–	49.3	39.2
